Data taken from ChEMBL document CHEMBL3414529, “Discovery and optimization of novel dual dithiocarbamates as potent anticancer agents” (Eur J Med Chem, 2015).
pIC50: −log10 of the molar value.

Assays:
[1] = Antiproliferative activity against human H460 cells assessed as inhibition of cell growth after 72 hrs by MTT method; format: functional, cell-based; conditions: NCI-H460, 72 h
In short: (§1)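 Tumor cells seeded in 100 µL suspension, 24 h preincubation at 37 °C, 5% CO2. Serial dilutions of compound then added for 72 h; DMSO controls at 0.5% final. Surviving cells quantified by MTT, OD read at 492/620 nm. IC50 is the concentration giving 50% growth inhibition, taken from dose-response curves of a triplicate experiment.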

SW480 = experiment: Antiproliferative activity against human SW480 cells assessed as inhibition of cell growth after 72 hrs by MTT method; format: functional, cell-based; conditions: SW480, 72 h; in short: as §1
[2] = Antiproliferative activity against human PC3 cells assessed as inhibition of cell growth after 72 hrs by MTT method; format: functional, cell-based; conditions: PC-3, 72 h; in short: as §1
NCI-H522 = experiment: Antiproliferative activity against human NCI-H522 cells assessed as inhibition of cell growth after 72 hrs by MTT method; format: functional, cell-based; conditions: NCI-H522, 72 h; in short: as §1
A-375 = experiment: Antiproliferative activity against human A375 cells assessed as inhibition of cell growth after 72 hrs by MTT method; format: functional, cell-based; conditions: A-375, 72 h; in short: as §1
HepG2 = experiment: Antiproliferative activity against human HepG2 cells assessed as inhibition of cell growth after 72 hrs by MTT method; format: functional, cell-based; conditions: HepG2, 72 h; in short: as §1
MDA-MB-453 = experiment: Antiproliferative activity against human MDA-MB-453 cells assessed as inhibition of cell growth after 72 hrs by MTT method; format: functional, cell-based; conditions: MDA-MB-453, 72 h; in short: as §1
HEK293 = experiment: Antiproliferative activity against human HEK293 cells assessed as inhibition of cell growth after 72 hrs by Alamar Blue method; format: cell-based; conditions: HEK293, 72 h
In short: (§2)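 Non-tumor cells seeded at 3.5 × 10³ cells/mL, 100 µL each, preincubated 24 h at 37 °C, 5% CO2. Serial dilutions then added for 72 h; DMSO controls at 0.5% final. Surviving cells measured by Alamar Blue, OD read at 492/620 nm. IC50 from a triplicate experiment.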

[3] = Antiproliferative activity against human H1299 cells assessed as inhibition of cell growth after 72 hrs by MTT method; format: functional, cell-based; conditions: NCI-H1299, 72 h; in short: as §1
[4] = Antiproliferative activity against human LO2 cells assessed as inhibition of cell growth after 72 hrs by Alamar Blue method; format: cell-based; conditions: L02, 72 h; in short: as §2
MCF7 = experiment: Antiproliferative activity against human MCF7 cells assessed as inhibition of cell growth after 72 hrs by MTT method; format: functional, cell-based; conditions: MCF7, 72 h; in short: as §1
[5] = Antiproliferative activity against human COLO205 cells assessed as inhibition of cell growth after 72 hrs by MTT method; format: functional, cell-based; conditions: COLO 205, 72 h; in short: as §1

Row | SMILES | pIC50 [1] | also measured
1 | CN(C)C(=S)SCC(CSC(=S)N(C)C)C(=O)c1ccccc1 | 5.71 | –
2 | CN(C)C(=S)SCC(CSC(=S)N(C)C)C(=O)c1ccc(F)cc1 | 5.92 | –
3 | CN(C)C(=S)SCC(CSC(=S)N(C)C)C(=O)c1ccccc1F | 6.04 | –
4 | COc1ccccc1C(=O)C(CSC(=S)N(C)C)CSC(=S)N(C)C | 6.09 | –
5 | COc1cccc(C(=O)C(CSC(=S)N(C)C)CSC(=S)N(C)C)c1 | 5.91 | –
6 | CN(C)C(=S)SCC(CSC(=S)N(C)C)C(=O)c1ccc(OCc2ccccc2)cc1 | 5.01 | –
7 | CN(C)C(=S)SCC(CSC(=S)N(C)C)C(=O)c1ccc(O)cc1 | 4.52 | –
8 | CN(C)C(=S)SCC(CSC(=S)N(C)C)C(=O)c1cccnc1 | 6.06 | –
9 | CN(C)C(=S)SCC(CSC(=S)N(C)C)C(=O)c1nccs1 | 6.08 | –
10 | CN(C)C(=S)SCC(CSC(=S)N(C)C)C(=O)c1ccc[nH]1 | 4.01 | –
11 | CN(C)C(=S)SCC(CSC(=S)N(C)C)C(=O)c1cc2ccccc2oc1=O | 6.18 | –
12 | CN(C)C(=S)SCC(CSC(=S)N(C)C)C(=O)c1csc2ccccc12 | 6.07 | –
13 | CN(C)C(=S)SCC(CSC(=S)N(C)C)C(=O)c1cnc2ccccc2c1 | 6.32 | pIC50 (SW480): 5.20; pIC50 [2]: 6.37; pIC50 (NCI-H522): 6.86; pIC50 (A-375): 6.36; pIC50 (HepG2): 7.27; pIC50 (MDA-MB-453): 6.79; pIC50 (HEK293): 4.97; pIC50 [3]: 6.21; pIC50 [4]: 4.88; pIC50 (MCF7): 7.64; pIC50 [5]: 6.49
14 | CN(C)C(=S)SCC(CSC(=S)N(C)C)C(=O)c1ccc2c(c1)ncn2-c1ccccc1 | 5.66 | –
15 | CN(C)C(=S)SCC(CSC(=S)N(C)C)C(=O)c1cnn2ccccc12 | 4.50 | –
16 | CN(C)C(=S)SCC(CSC(=S)N(C)C)C(=O)c1c(-c2ccccc2)nn2ccccc12 | 5.39 | –
17 | CN(C)C(=S)SCC(CSC(=S)N(C)C)C(=O)c1cnn2ncccc12 | 5.34 | –
18 | CN(C)C(=S)SCC(CSC(=S)N(C)C)C(=O)c1c(-c2ccccc2)nn2ncccc12 | 4.24 | –
19 | CN(C)C(=S)SCC(CSC(=S)N(C)C)C(=O)c1cnc2ccccn12 | 4.89 | –
20 | Cc1nc2ccccn2c1C(=O)C(CSC(=S)N(C)C)CSC(=S)N(C)C | 3.82 | –
21 | CC(=O)C(CSC(=S)N(C)C)CSC(=S)N(C)C | 6.05 | –
22 | CCN(CC)C(=S)SCC(CSC(=S)N(CC)CC)C(=O)c1cnc2ccccc2c1 | 5.29 | –
23 | CN1CCN(C(=S)SCC(CSC(=S)N2CCN(C)CC2)C(=O)c2cnc3ccccc3c2)CC1 | 5.60 | –
24 | O=C(c1cnc2ccccc2c1)C(CSC(=S)N1CCOCC1)CSC(=S)N1CCOCC1 | 6.24 | –
25 | O=C(c1cnc2ccccc2c1)C(CSC(=S)N1CCCC1)CSC(=S)N1CCCC1 | 6.10 | –
26 | O=C(c1cnc2ccccc2c1)C(CSC(=S)N1CCCCC1)CSC(=S)N1CCCCC1 | 5.33 | –
27 | O=C(c1cnc2ccccc2c1)C(CSC(=S)N1CCSCC1)CSC(=S)N1CCSCC1 | 3.90 | –
28 | CN(Cc1cccnc1)C(=S)SCC(CSC(=S)N(C)Cc1cccnc1)C(=O)c1cnc2ccccc2c1 | 6.00 | –
